Most compounds without a hit are left out; they make up all but 2.5% or so of the library.
Rce1 inh = yeast Ras-converting enzyme inhibition; Q03530; yeast membranes, quenched prenylated peptide cleavage fluorescence; calls only; 290,000 compounds, 0.27% hits; AID 2563;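 active means fall in fluorescence gain of 50% or more versus controls, with final raw signal at or below 3038400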;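 further: plate controls were neutral control wells for no effect and wells lacking membranes for full effect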
Target sequence (Q03530 whole entry, looked up): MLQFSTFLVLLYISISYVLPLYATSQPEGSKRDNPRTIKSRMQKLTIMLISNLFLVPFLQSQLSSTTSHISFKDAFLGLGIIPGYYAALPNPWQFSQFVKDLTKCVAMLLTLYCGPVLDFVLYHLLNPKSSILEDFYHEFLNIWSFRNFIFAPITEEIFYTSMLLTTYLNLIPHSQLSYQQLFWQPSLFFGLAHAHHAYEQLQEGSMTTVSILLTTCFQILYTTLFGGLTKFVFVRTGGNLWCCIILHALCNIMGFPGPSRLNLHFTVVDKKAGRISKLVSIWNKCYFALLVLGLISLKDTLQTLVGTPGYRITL
MEKK2 mut-MEK5 = signal of MEK5 binding to mutant human MEKK2 PB1 domain. bead flow cytometry, Alexa488-MEK5 binding to MEKK2 mutant. percent response, % at 10 µM. 290,000 compounds, 0.35% hits; in the data active means percent response above about 24%, passing the limit was not always enough
UCH37 DUB inh = inhibitors of human deubiquitinating enzyme UCH37; AID 588478; inhibition, % (test concentration not listed); purified proteasome/UCH37, Ub-AMC cleavage fluorescence; 330,000 compounds, 0.33% hits;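 active means mean inhibition over replicate wells above about 20%, limit read from the data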;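 further: 0% = compound-free wells with enzyme and 100% = wells lacking proteasome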
Target sequence (Q9Y5K5 whole entry, looked up): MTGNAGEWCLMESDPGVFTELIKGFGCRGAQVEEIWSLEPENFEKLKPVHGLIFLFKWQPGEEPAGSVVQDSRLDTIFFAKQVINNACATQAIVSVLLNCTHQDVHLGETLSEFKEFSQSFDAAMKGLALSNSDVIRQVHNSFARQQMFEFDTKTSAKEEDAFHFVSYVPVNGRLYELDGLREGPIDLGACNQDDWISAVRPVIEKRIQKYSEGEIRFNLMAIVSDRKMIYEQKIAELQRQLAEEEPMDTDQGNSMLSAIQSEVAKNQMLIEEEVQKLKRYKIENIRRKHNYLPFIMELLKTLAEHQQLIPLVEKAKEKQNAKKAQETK
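Material: human UCH37 enzyme supplied as purified proteasome complex. Measure: % inhibition of Ub-AMC cleavage fluorescence. Medium: pH 7.4 Tris-HCl (50 mM) with ovalbumin, ATP-MgCl2, DTT. Times: 30 min preincubation with enzyme, 25 min cleavage at room temperature. Detection: AMC fluorescence intensity at 355/460 nm.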
MEKK2wt PB1 HTS = raises or lowers MEK5 binding to wildtype human MEKK2 PB1 domain; Q9Y2U5; bead flow cytometry, Alexa488-MEK5 binding to MEKK2 WT; actives lie on both sides; binding response (% of control), % at 10 µM; 290,000 compounds, 1.1% hits; AID 1531; in the data active means binding response below about 67% or above about 130%
MEKK3 PB1 HTS = raises or lowers MEK5 binding to the human MEKK3 PB1 domain; Q99759; bead-based flow cytometry, Alexa488-MEK5 binding to MEKK3; actives lie on both sides; 0 = blocked by unlabeled MEK5, 100 = vehicle; binding response (% of control), % at 10 µM; 290,000 compounds, 1.4% hits; AID 1529;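 active means binding response more than 3 SD above or below the average of its plate-row segment, actives on both sides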;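 further: Alexa488 bead fluorescence after subtracting the streptavidin-only scavenger bead signal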
T cell HTS = T cell immune modulation candidate. 2C CD8+ T cell-vesicle binding, flow cytometry; stronger effect = lower value. response (vesicle binding), % at 7 µM. 330,000 compounds, 0.068% hits;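 active means response, share of CD8 T cells binding vesicles, and their 90th percentile fluorescence all below set limits, cut at about 80% in these data, passing the limit was not always enough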;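 further: values below 100% mean blocked vesicle binding to the CD8+ T cells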
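Read-out – percent CD8+ FL2 mean versus row control · System – murine 2C transgenic CD8+ T lymphocytes · Times – 1.5 h cell–vesicle binding at 37 °C, then 20 min icy labelling · Control set – naked vesicles low, QL9 vesicles with vehicle high · Detection – cytometric PE anti-B7-1 and Alexa647 anti-CD8 signals after 1% paraformaldehyde fixation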
* marks the source's active call; other numbers are inactive results.

What do the screens show for `O=c1c2ccccc2nc(-c2ccccc2)n1-n1cccc1`?
Rce1 inh: inactive; MEKK2 mut-MEK5: 5; UCH37 DUB inh: 24*; MEKK2wt PB1 HTS: 103; MEKK3 PB1 HTS: 99; T cell HTS: 210

What do the screens show for `O=c1c2ccccc2nc(-c2ccccc2)n1-c1ccccc1`?
Rce1 inh: inactive; MEKK2 mut-MEK5: -1; UCH37 DUB inh: -1; MEKK2wt PB1 HTS: 98; MEKK3 PB1 HTS: 98; T cell HTS: 424

What do the screens show for `C=CCn1c(O)c(C=Nc2c(C)n(C)n(-c3ccccc3)c2=O)c(=O)[nH]c1=O`?
Rce1 inh: inactive; MEKK2 mut-MEK5: -2; UCH37 DUB inh: 20*; MEKK2wt PB1 HTS: 92; MEKK3 PB1 HTS: 94; T cell HTS: 640

How did O=C1NC(=S)N(c2ccc(F)cc2)C(=O)/C1=C/c1ccco1 do in these assays?
Rce1 inh: inactive; MEKK2 mut-MEK5: 0; MEKK2wt PB1 HTS: 94; MEKK3 PB1 HTS: 98; T cell HTS: 271

What do the screens show for `CN1C(=O)/C(=C\c2ccc(N3CCCCCC3)cc2)C(=O)NC1=S`?
Rce1 inh: inactive; MEKK2 mut-MEK5: -12; UCH37 DUB inh: 5; MEKK2wt PB1 HTS: 94; MEKK3 PB1 HTS: 96; T cell HTS: 172

Results for CC(C)CC12CN3CCN(CC(C3)C1=NO)C2 ?
UCH37 DUB inh: 5

What do the screens show for `COC(=O)C1=C(c2cc3ccccc3o2)C[C@@H]2CC[C@H]1N2C(=O)N1CCOCC1`?
Rce1 inh: inactive; MEKK2 mut-MEK5: 2; UCH37 DUB inh: 27*; MEKK2wt PB1 HTS: 102; MEKK3 PB1 HTS: 102; T cell HTS: 466

Results for CC1Oc2cc3c(-c4c(O)cc(O)c5c(O)c6c(cc45)OC(C)C(C)C6=O)c(O)cc(O)c3c(O)c2C(=O)C1C (configuration not stated) ?
Rce1 inh: inactive; MEKK2 mut-MEK5: 0; UCH37 DUB inh: 40*; MEKK2wt PB1 HTS: 92; MEKK3 PB1 HTS: 101; T cell HTS: 297

Results for COC(=O)C1=C(c2ccc(Cl)c(C(F)(F)F)c2)C[C@@H]2CC[C@H]1N2C(=O)NCCO ?
UCH37 DUB inh: 33*; T cell HTS: 567

What do the screens show for `CC(=Nc1ccc2c(c1)CCC2)c1c(O)n(C)c(=O)n(C)c1=O`?
Rce1 inh: inactive; MEKK2 mut-MEK5: 3; UCH37 DUB inh: 32*; MEKK2wt PB1 HTS: 102; MEKK3 PB1 HTS: 98; T cell HTS: 175

How did CC12CC[C@H]3[C@@H](CCC4(O)C[C@H](O)CCC34C=NNC(=O)c3ccccc3F)C1(O)CCC2C1=CC(=O)OC1 (some centres not stated) do in these assays?
UCH37 DUB inh: 1

Results for O=[N+]([O-])c1ccc(N2CCCC2)cc1NN=C1CN2CCC1CC2 ?
UCH37 DUB inh: 22*

How did COC(=O)C1=CO[C@@H](C)[C@H]2CN3CC[C@]4(C(=O)Nc5ccccc54)[C@@H]3C[C@H]12 do in these assays?
Rce1 inh: inactive; MEKK2 mut-MEK5: -4; UCH37 DUB inh: 4; MEKK2wt PB1 HTS: -8.0*; MEKK3 PB1 HTS: 95; T cell HTS: 336

Results for CCCCCCCCCOc1ccc2[nH]cc(CCN)c2c1 ?
MEKK2 mut-MEK5: 34*; MEKK2wt PB1 HTS: 252*; MEKK3 PB1 HTS: 114

What do the screens show for `CC12CC[C@H]3[C@@H](CCC4(O)C[C@H](O)CCC34C=NNC(=O)c3ccccc3Cl)C1(O)CCC2C1=CC(=O)OC1` (some centres not stated)?
UCH37 DUB inh: -4

What do the screens show for `O=c1[nH]c(=O)n(CCC2=CCCCC2)c(O)c1C=NCCCn1ccnc1`?
Rce1 inh: inactive; MEKK2 mut-MEK5: 7; UCH37 DUB inh: 3; MEKK2wt PB1 HTS: 103; MEKK3 PB1 HTS: 103; T cell HTS: 358

Results for O=[N+]([O-])C=C1NCCN1Cc1ccc(Cl)nc1 ?
UCH37 DUB inh: 5

What do the screens show for `Cn1c(O)c(C=NC2CCCCC2)c(=O)[nH]c1=S`?
Rce1 inh: inactive; MEKK2 mut-MEK5: -1; UCH37 DUB inh: 22*; MEKK2wt PB1 HTS: 98; MEKK3 PB1 HTS: 99; T cell HTS: 227

Results for C=CC[N+]1(C)CC[C@]23c4c5ccc(O)c4O[C@H]2C(=O)CC[C@@]3(O)[C@H]1C5 (some centres not stated) ?
Rce1 inh: active; UCH37 DUB inh: 0; T cell HTS: 334

Results for Oc1ccc(C=NNP(=S)(c2ccccc2)c2ccccc2)c(O)c1O ?
UCH37 DUB inh: 0

Results for O=C(/C=C/c1ccc(O)c(O)c1)OC1C(O)CC(OC(=O)/C=C/c2ccc(O)c(O)c2)(C(=O)O)CC1O (configuration not stated) ?
Rce1 inh: inactive; MEKK2 mut-MEK5: 9; UCH37 DUB inh: 12; MEKK2wt PB1 HTS: 101; MEKK3 PB1 HTS: 108; T cell HTS: 88

Results for CCC(C)N1C(=O)/C(=C\c2ccc(N3CCCCCC3)cc2)C(=O)NC1=S (configuration not stated) ?
Rce1 inh: inactive; MEKK2 mut-MEK5: 51*; UCH37 DUB inh: 4; MEKK2wt PB1 HTS: 64; MEKK3 PB1 HTS: 88; T cell HTS: 161

What do the screens show for `COc1nc(NC(C)C)nc(NC(C)C)n1`?
Rce1 inh: inactive; MEKK2 mut-MEK5: 5; UCH37 DUB inh: 30*; MEKK2wt PB1 HTS: 102; MEKK3 PB1 HTS: 106; T cell HTS: 442

Results for O=C1NC(=O)N(CCNc2ncc(C(F)(F)F)cc2Cl)C(=O)C1C=NOCc1c(F)cccc1Cl (configuration not stated) ?
UCH37 DUB inh: -3

Results for CC(=O)[C@H]1CC[C@H]2[C@@H]3CC[C@H]4C[C@H](O)CC[C@]4(C)[C@H]3C(=O)C[C@]12C ?
Rce1 inh: active; MEKK2 mut-MEK5: 3; UCH37 DUB inh: 4; MEKK2wt PB1 HTS: 107; MEKK3 PB1 HTS: 86; T cell HTS: 454

What do the screens show for `CN1C[C@H](CO)C[C@@H]2c3cccc4[nH]cc(c34)C[C@H]21`?
Rce1 inh: inactive; MEKK2 mut-MEK5: 9; UCH37 DUB inh: 4; MEKK2wt PB1 HTS: 104; MEKK3 PB1 HTS: 101; T cell HTS: 495

Results for CNC(=O)ON=Cc1nn(C(=O)C(C)(C)C)cc1Br ?
UCH37 DUB inh: 3

How did NC(=N[N+](=O)[O-])N1CCN(C(=O)Oc2ccc([N+](=O)[O-])cc2)CC1 do in these assays?
UCH37 DUB inh: 0

Results for O=C(NN=C1CN2CCC1CC2)c1cc2ccccc2cc1O ?
UCH37 DUB inh: -1

How did C[C@]12CCC3C(CCC4=CC(=NOCC(=O)NC(CCC(=O)O)C(=O)O)CC[C@@]43C)C1CCC2O (some centres not stated) do in these assays?
UCH37 DUB inh: 4

How did O=c1[nH]c(=O)n(CCc2ccc(F)cc2)c(O)c1C=NCCCn1ccnc1 do in these assays?
Rce1 inh: inactive; MEKK2 mut-MEK5: 1; UCH37 DUB inh: 26*; MEKK2wt PB1 HTS: 101; MEKK3 PB1 HTS: 103; T cell HTS: 310

What do the screens show for `N#Cc1c(N=Cc2ccc(O)cc2O)sc2c1C1CCN2CC1`?
UCH37 DUB inh: 6

Screening data from PubChem.
